Activity calls are given as the source filed them. The calls are words filed in the database; no cut-off is given here.
How the values were obtained:
[1] = Antiproliferative activity against human Androgen-resistant 22Rv1 cells assessed as reduction in cell viability measured after 72 hrs by MTS assay; type: functional, cell-based; settings: 22Rv1, 72 h
How it was run: (§1)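 MTS viability assay run in triplicate wells. Serial dilutions in DMSO were given, with DMSO as negative control and doxorubicin as positive control, and incubated 72 h. MTS reagent was added for 2 h and absorbance read at 490 nm. % cytotoxicity = (A_medium − A_treatment)/A_medium × 100. EC50 ± SD was taken from dose-response curves of at least three independent experiments.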

LNCaP = assay: Antiproliferative activity against androgen-sensitive human LNCaP cells assessed as reduction in cell viability measured after 72 hrs by MTS assay; type: functional, cell-based; how it was run: as §1
[2] = molecular target: T1, Bromodomain-containing protein 3 (Homo sapiens, UniProt Q15059); assay: Inhibition of BRD3-BD2 (unknown origin) by fluorescence polarization assay
How it was run: (§2)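 FP competition assay using the fluorescein-labeled PCC conjugate (4 nM) as tracer. Recombinant His-tagged BRD bromodomain (20–400 nM) in 50 mM HEPES pH 7.4, 150 mM NaCl, 0.5 mM TCEP, 0.05% Tween-20. DMSO-matched serial dilutions were added and the plate incubated. Read at ex 485/em 535 nm, with G-factor zeroed on tracer alone. Triplicate data were curve-fitted, error SEM.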
Target sequence in this assay (Q15059 whole entry): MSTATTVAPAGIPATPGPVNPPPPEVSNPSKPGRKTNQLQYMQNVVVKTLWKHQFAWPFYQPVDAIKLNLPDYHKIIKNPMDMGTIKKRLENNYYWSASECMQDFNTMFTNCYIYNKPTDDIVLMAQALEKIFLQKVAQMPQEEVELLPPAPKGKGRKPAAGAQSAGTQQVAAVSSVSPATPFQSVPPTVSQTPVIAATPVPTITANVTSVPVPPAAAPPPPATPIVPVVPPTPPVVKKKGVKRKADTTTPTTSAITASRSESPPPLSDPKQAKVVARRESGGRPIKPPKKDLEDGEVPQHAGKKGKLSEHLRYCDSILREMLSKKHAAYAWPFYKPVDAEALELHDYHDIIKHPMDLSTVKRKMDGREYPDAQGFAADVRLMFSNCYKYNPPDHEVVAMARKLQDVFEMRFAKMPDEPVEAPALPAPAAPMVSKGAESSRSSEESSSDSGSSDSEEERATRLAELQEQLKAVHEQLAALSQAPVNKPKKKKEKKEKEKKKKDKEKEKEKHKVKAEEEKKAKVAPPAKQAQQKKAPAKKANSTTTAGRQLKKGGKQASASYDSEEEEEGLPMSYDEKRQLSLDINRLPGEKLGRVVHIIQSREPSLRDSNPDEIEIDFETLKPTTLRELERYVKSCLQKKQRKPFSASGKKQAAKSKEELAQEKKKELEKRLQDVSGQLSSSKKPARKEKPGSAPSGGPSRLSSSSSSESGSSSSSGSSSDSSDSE

[3] = molecular target: T1, Bromodomain-containing protein 3; assay: Inhibition of BRD3-BD1 (unknown origin) by fluorescence polarization assay; how it was run: as §2
Target sequence in this assay (Q15059 whole entry): as above

[4] = Cytotoxicity against HFF cells assessed as reduction in cell viability measured after 72 hrs by MTS assay; type: toxicity, cell-based; settings: human; how it was run: as §1
DU-145 = assay: Antiproliferative activity against AR-negative human DU-145 cells assessed as reduction in cell viability measured after 72 hrs by MTS assay; settings: DU-145, 72 h
PC-3 [5] = assay: Antiproliferative activity against androgen-insensitive human PC-3 cells assessed as reduction in cell viability measured after 72 hrs by MTS assay; type: functional, cell-based; settings: PC-3, 72 h; how it was run: as §1
[6] = molecular target: T2, Bromodomain-containing protein 4 (Homo sapiens, UniProt O60885); assay: Inhibition of BRD4-BD2 (unknown origin) by fluorescence polarization assay; how it was run: as §2
[7] = molecular target: T2, Bromodomain-containing protein 4; assay: Inhibition of BRD4-BD1 (unknown origin) by fluorescence polarization assay; how it was run: as §2
PC-3 [8] = assay: Cytotoxicity against human PC-3 cells assessed as reduction in cell viability measured after 5 days by Cell-Titer glo assay; type: functional, cell-based; settings: PC-3, 120 h
VCaP [9] = assay: Downregulation of TMPRSS2 gene levels in human VCaP cells incubated for 24 hrs by qRT-PCR analysis; type: functional, cell-based; settings: dose 25-2500 nM
How it was run: (§3)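 VCaP cells grown to 50% confluence, then treated with compound or DMSO (Methods state 16 h, legend states 24 h). Total RNA isolated, cDNA made from 1 µg RNA, SYBR Green qPCR run in triplicate. Expression by ΔΔCt, normalised to GAPDH. Three independent experiments, SEM.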

VCaP [10] = assay: Downregulation of AR […] expression in human VCaP cells at 25 to 2500 nM incubated for 24 hrs by qRT-PCR analysis; type: functional, cell-based; settings: dose 25-2500 nM; how it was run: as §3
VCaP [11] = assay: Downregulation of ERG gene levels in human VCaP cells incubated for 24 hrs by qRT-PCR analysis; type: functional, cell-based; settings: dose 25-2500 nM; how it was run: as §3
VCaP [12] = assay: Downregulation of BRD3 mRNA levels in human VCaP cells at 25 to 2500 nM incubated for 24 hrs by qRT-PCR analysis; type: functional, cell-based; settings: dose 25-2500 nM; how it was run: as §3
VCaP [13] = assay: Downregulation of BRD4 mRNA levels in human VCaP cells at 25 to 2500 nM incubated for 24 hrs by qRT-PCR analysis; type: functional, cell-based; settings: dose 25-2500 nM; how it was run: as §3
VCaP [14] = assay: Antiproliferative activity against AR-positive human VCaP cells assessed as reduction in cell viability measured after 72 hrs by MTS assay; type: functional, cell-based
How it was run: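 VCaP cells in 96-well plates, compound serially diluted in DMSO and run in triplicate wells for 72 h. MTS reagent added for 2 h, absorbance read at 490 nm. % cytotoxicity = (A_medium − A_treatment)/A_medium × 100. EC50 and SD taken from dose-response curves, at least three independent experiments.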

VCaP [15] = assay: Downregulation of PSA […] expression in human VCaP cells incubated for 24 hrs by qRT-PCR analysis; type: functional, cell-based; settings: dose 25-2500 nM; how it was run: as §3
VCaP [16] = assay: Downregulation of BRD2 mRNA levels in human VCaP cells at 25 to 2500 nM incubated for 24 hrs by qRT-PCR analysis; type: functional, cell-based; settings: dose 25-2500 nM; how it was run: as §3
[17] = Cytotoxicity against human WI-38 cells assessed as reduction in cell viability measured after 72 hrs by MTS assay; type: toxicity, cell-based; how it was run: as §1
[18] = molecular target: T2, Bromodomain-containing protein 4; assay: Induction of BRD4 degradation in human PC-3 cells incubated for 16 hrs by immunoblotting analysis; type: cell-based
How it was run: (§4)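 MDA-MB-231 or PC-3 cells at 50% confluence in DMEM/10% FBS/pen-strep, treated 16 h with doses falling tenfold from 10 µM to 1 nM. RIPA lysates immunoblotted for BRD2, BRD3 and BRD4 with GAPDH as control. DC50 derived from band densitometry. SEM, n = 2.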

[19] = molecular target: T1, Bromodomain-containing protein 3; assay: Induction of BRD3 degradation in human PC-3 cells incubated for 16 hrs by immunoblotting analysis; type: cell-based; how it was run: as §4
Target sequence in this assay (Q15059 2-726 limits assumed): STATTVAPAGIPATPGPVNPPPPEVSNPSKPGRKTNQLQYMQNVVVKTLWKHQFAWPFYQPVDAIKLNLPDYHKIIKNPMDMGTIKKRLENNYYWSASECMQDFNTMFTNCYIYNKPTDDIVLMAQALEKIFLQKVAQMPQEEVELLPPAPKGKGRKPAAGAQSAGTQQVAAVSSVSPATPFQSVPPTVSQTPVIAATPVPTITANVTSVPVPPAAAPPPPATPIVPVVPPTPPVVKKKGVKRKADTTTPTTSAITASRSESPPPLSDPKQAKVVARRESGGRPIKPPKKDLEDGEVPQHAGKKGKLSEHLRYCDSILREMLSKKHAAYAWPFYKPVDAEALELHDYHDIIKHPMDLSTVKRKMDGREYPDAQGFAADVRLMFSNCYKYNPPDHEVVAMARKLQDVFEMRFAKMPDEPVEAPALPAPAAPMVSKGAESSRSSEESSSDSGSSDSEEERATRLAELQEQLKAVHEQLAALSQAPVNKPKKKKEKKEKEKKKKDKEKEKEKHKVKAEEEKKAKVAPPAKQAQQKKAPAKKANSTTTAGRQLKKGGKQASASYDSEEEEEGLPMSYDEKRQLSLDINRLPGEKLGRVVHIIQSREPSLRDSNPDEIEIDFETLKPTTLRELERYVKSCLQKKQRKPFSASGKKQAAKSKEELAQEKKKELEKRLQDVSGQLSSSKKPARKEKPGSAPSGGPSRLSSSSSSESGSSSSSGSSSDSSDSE

[20] = molecular target: Bromodomain-containing protein 2 (Homo sapiens, UniProt P25440); assay: Induction of BRD2 degradation in human MDA-MB-231 cells assessed as decrease in BET half life at 50 ug/ml incubated for 8 hrs by immunoblotting analysis; type: cell-based; settings: dose 50.0 µg/ml
Bromodomain-containing protein 2, sequence (P25440 whole entry, looked up): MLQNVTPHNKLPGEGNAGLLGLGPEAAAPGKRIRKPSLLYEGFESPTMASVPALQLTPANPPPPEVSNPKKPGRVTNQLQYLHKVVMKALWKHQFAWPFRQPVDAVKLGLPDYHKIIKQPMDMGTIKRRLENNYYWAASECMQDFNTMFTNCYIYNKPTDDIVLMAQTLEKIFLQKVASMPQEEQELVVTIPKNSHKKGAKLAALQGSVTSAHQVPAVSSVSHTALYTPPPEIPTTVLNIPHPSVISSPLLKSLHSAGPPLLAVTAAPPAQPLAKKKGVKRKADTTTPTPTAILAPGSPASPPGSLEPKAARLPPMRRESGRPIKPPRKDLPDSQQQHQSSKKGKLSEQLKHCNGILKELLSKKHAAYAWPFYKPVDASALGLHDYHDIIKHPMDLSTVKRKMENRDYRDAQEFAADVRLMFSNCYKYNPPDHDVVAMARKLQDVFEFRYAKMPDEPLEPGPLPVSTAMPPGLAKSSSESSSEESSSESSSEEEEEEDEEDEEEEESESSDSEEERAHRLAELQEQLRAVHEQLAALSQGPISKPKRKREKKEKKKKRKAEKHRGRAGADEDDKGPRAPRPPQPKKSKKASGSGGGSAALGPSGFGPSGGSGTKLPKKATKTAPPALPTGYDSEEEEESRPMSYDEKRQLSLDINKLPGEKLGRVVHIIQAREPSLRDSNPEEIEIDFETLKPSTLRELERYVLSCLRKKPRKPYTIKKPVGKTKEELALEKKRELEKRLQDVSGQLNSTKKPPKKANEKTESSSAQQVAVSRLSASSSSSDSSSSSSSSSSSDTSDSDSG
How it was run: (§5)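 MDA-MB-231 time-course. Cells given 50 µg/mL cycloheximide plus DMSO, or 50 µg/mL cycloheximide plus 10 µM compound. RIPA lysates immunoblotted for BRD2, BRD3 and BRD4 with GAPDH as control.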

[21] = molecular target: T1, Bromodomain-containing protein 3; assay: Induction of BRD3 degradation in human MDA-MB-231 cells assessed as decrease in BET half life at 50 ug/ml incubated for 8 hrs by immunoblotting analysis; type: cell-based; settings: dose 50.0 µg/ml; how it was run: as §5
Target sequence in this assay (Q15059 2-726 limits assumed): as the sequence (Q15059 2-726 limits assumed) above

[22] = molecular target: T2, Bromodomain-containing protein 4; assay: Induction of BRD4 degradation in human MDA-MB-231 cells assessed as decrease in BET half life at 50 ug/ml incubated for 8 hrs by immunoblotting analysis; type: cell-based; settings: dose 50.0 µg/ml; how it was run: as §5

| SMILES | EC50 [1] [nM] | EC50 (LNCaP) [nM] | IC50 [2] [nM] | IC50 [3] [nM] | EC50 at 72 h [4] [nM] | EC50 (DU-145) [nM] | EC50 (PC-3 [5]) [nM] | IC50 [6] [nM] | IC50 [7] [nM] | further results |
| --- | --- | --- | --- | --- | --- | --- | --- | --- | --- | --- |
| CC(=O)OC[C@]12CC[C@H]3[C@@H](C[C@H]4O[C@]45CC=CC(=O)[C@]35C)[C@]1(O)CC[C@@]2(O)[C@@](C)(O)[C@H]1C[C@]2(C)O[C@]2(C)C(=O)O1 | 177 | 412 | 755 | 2360 | > 2000 | 1470 | 425 | 5630 | 1930 | – |
| CC1=C(C)C(=O)O[C@@H]([C@](C)(O)[C@]2(O)CC[C@@]3(O)[C@@H]4C[C@H]5O[C@]56CC=CC(=O)[C@]6(C)[C@H]4CC[C@]23C)C1 [WITHANOLIDE E] | 70 | 60 | 720 | 2950 | > 10000 | – | – | 1520 | 556 | – |
| CC(=O)OC[C@]12CC[C@H]3[C@@H](CC=C4C=CCC(=O)[C@@]43C)[C@]1(O)CC[C@@]2(O)[C@@](C)(O)[C@H]1CC(C)=C(C)C(=O)O1 | – | 1100 | 131 | 262 | > 3000 | – | 3100 | 294 | 909 | – |
| Cc1sc2c(c1C)C(c1ccc(Cl)cc1)=N[C@@H](CC(=O)NCCCCNC(=O)COc1cccc3c1C(=O)N(C1CCC(=O)NC1=O)C3=O)c1nnc(C)n1-2 (stereo partly drawn) | – | – | – | – | – | – | – | – | – | EC50 (PC-3 [8]): 50 nM |
| CC(=O)OC[C@]12CC[C@H]3[C@@H](C[C@H]4O[C@]45CC=CC(=O)[C@]35C)[C@]1(O)CC[C@@]2(O)[C@@](C)(O)[C@H]1C[C@H](C)[C@H](C)C(=O)O1 | 1130 | 1050 | > 20000 | > 20000 | > 2000 | > 2000 | 899 | > 20000 | > 20000 | – |
| CC1=C(CO)C(=O)O[C@@H]([C@@H](C)[C@H]2CC[C@H]3[C@@H]4C[C@H]5O[C@]56[C@@H](O)C=CC(=O)[C@]6(C)[C@H]4CC[C@]23C)C1 [WITHAFERIN A] | – | 870 | > 20000 | > 20000 | > 6800 | – | 410 | > 20000 | > 20000 | – |
| CC(=O)OC[C@]12CC[C@H]3[C@@H](CC=C4CC=CC(=O)[C@@]43C)[C@]1(O)CC[C@@]2(O)[C@@](C)(O)[C@H]1CC(C)=C(C)C(=O)O1 | 70 | 130 | 15800 | 18 | > 3000 | – | 130 | 3920 | 19.3 | – |
| CC(=O)OC[C@]12CC[C@H]3[C@@H](C[C@@H]4O[C@@]45CC=CC(=O)[C@]35C)[C@]1(O)CC[C@@]2(O)[C@@](C)(O)[C@H]1CC(C)=C(C)C(=O)O1 | – | 320 | 4260 | 89.7 | > 12000 | – | 1200 | 10800 | 31.2 | – |
| Cc1sc2c(c1C)C(c1ccc(Cl)cc1)=N[C@@H](CC(=O)OC(C)(C)C)c1nnc(C)n1-2 | 230 | 162 | – | – | > 2000 | > 2000 | > 2000 | – | – | Activity (VCaP [9]): Active; Activity (VCaP [10]): inactive; Activity (VCaP [11]): Active; Activity (VCaP [12]): inactive; Activity (VCaP [13]): inactive; EC50 (VCaP [14]): 160 nM; Activity (VCaP [15]): Dose-Dependent Effect; Activity (VCaP [16]): inactive |
| CC1=C(CO)C[C@H]([C@](C)(O)[C@]2(O)CC[C@@]3(O)[C@@H]4C[C@H]5O[C@]56CC=CC(=O)[C@]6(C)[C@H]4CC[C@]23C)OC1=O | – | 2780 | > 20000 | 736 | – | > 5000 | 2900 | > 20000 | 281 | EC50 at 72 h [17]: > 5000 nM; EC50 (VCaP [14]): 1110 nM |
| CC(=O)OC[C@]12CC[C@H]3[C@@H](C[C@H]4O[C@]45CC=CC(=O)[C@]35C)[C@]1(O)[C@@H](OC(C)=O)C[C@@]2(O)[C@@](C)(O)[C@H]1CC(C)=C(C)C(=O)O1 | – | 1200 | 6000 | 210 | – | – | 180 | 14800 | 47.6 | EC50 at 72 h [17]: > 5000 nM |
| COc1cccc2c1C(=O)c1c(O)c3c(c(O)c1C2=O)C[C@@](O)(C(=O)CO)C[C@@H]3O[C@H]1C[C@H](N)[C@H](O)[C@H](C)O1 [DOXORUBICIN] | 20 | 110 | – | – | 150 | 40 | 340 | – | – | EC50 at 72 h [17]: 800 nM; EC50 (VCaP [14]): 670 nM |
| CC(=O)OC[C@]12CC[C@H]3[C@@H](C[C@H]4O[C@]45CCCC(=O)[C@]35C)[C@]1(O)CC[C@@]2(O)[C@@](C)(O)[C@H]1CC(C)=C(C)C(=O)O1 | – | – | 10600 | 235 | – | – | 1100 | 9140 | 60 | Activity [18]: inactive; EC50 (VCaP [14]): > 2000 nM; Activity [19]: inactive |
| C[C@@H]1C[C@@H]([C@H](O)CC2CC(=O)NC(=O)C2)C(=O)[C@@H](C)C1 | – | – | – | – | – | – | – | – | – | Activity [20]: inactive; Activity [21]: inactive; Activity [22]: inactive |
| CC(=O)OC[C@]12CC[C@H]3[C@@H](C[C@H]4O[C@]45CCCC(=O)[C@]35C)[C@]1(O)CC[C@@]2(O)[C@@](C)(O)[C@H]1C[C@@H](C)[C@@H](C)C(=O)O1 | > 2000 | > 2000 | > 20000 | > 20000 | > 2000 | > 2000 | > 2000 | 1830 | 3870 | – |
| C[C@H]1C[C@H]([C@](C)(O)[C@]2(O)CC[C@@]3(O)[C@@H]4C[C@H]5O[C@]56CC=CC(=O)[C@]6(C)[C@H]4CC[C@]23C)OC(=O)[C@@H]1C | 210 | 290 | – | – | > 2000 | – | – | – | – | – |
| CC(=O)OC[C@]12CC[C@H]3[C@@H](C[C@H]4O[C@]45CC=CC(=O)[C@]35C)[C@]1(O)CC[C@@]2(O)[C@@](C)(O)[C@H]1C[C@@H](C)[C@@H](C)C(=O)O1 | 1490 | 1060 | > 20000 | > 20000 | > 2000 | > 2000 | 844 | > 20000 | > 20000 | – |
